Assay results reported in ChEMBL document CHEMBL4689842, “EUbOPEN Chemogenomics Library wave 1” (2021).

Test system: U2OS
Test: Multiplex assay against U2OS
Type: toxicity, cell-based
Conditions: human
How it was run: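 On a CQ1 microscope at 37°C and 5% CO2, live cells were imaged after compound addition. They had been stained at seeding with Hoechst33342, BioTracker Green Microtubule Cytoskeleton Dye, MitoTracker Red and Annexin V Alexa Fluor 680. CellPathfinder machine-learning gating assigned cells to Hoechst high-intensity objects or normal cells, normal cells to healthy, pyknosed or fragmented nuclei, and pyknosed cells to mitotic or apoptotic. Tubulin, mitochondrial-mass and membrane-permeability phenotypes are per cents of healthy-nucleus cells.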

[1] = 12 h, 1 µM, compound concentration 1 uM, replicate 1
[2] = 12 h, 1 µM, compound concentration 1 uM, replicate 2
[3] = 12 h, 10 µM, compound concentration 10 uM, replicate 1
[4] = 12 h, 10 µM, compound concentration 10 uM, replicate 2
[5] = 24 h, 1 µM, compound concentration 1 uM, replicate 1
[6] = 24 h, 1 µM, compound concentration 1 uM, replicate 2
[7] = 24 h, 10 µM, compound concentration 10 uM, replicate 1
[8] = 24 h, 10 µM, compound concentration 10 uM, replicate 2
[9] = 48 h, 1 µM, compound concentration 1 uM, replicate 1
[10] = 48 h, 1 µM, compound concentration 1 uM, replicate 2
[11] = 48 h, 10 µM, compound concentration 10 uM, replicate 1
[12] = 48 h, 10 µM, compound concentration 10 uM, replicate 2

Q: For `CCc1nn(CCCN2CCN(c3cccc(Cl)c3)CC2)c(=O)n1CCOc1ccccc1.Cl` [NEFAZODONE HYDROCHLORIDE], which “Population Apoptotic (%)” value [1] is on record?
A: Its value is 42%.

Q: And the “Population Fragmented Nuclei (%)” value [1]?
A: Its value is 11%.

Q: And the “Population Healthy Nuclei (%)” value [1]?
A: Its value is 67%.

Q: What about the “Population Hoechst High Intensity Objects (%)” value [1] of the same molecule?
A: Its value is 9%.

Q: What about the “Population Membrane Permeable-Phenotype (%)” value [1] of the same molecule?
A: The value was 1%.

Q: What about the “Population Mitochondria Different-Phenotype (%)” value [1] of the same molecule?
A: The value was 27%.

Q: And the “Population Mitotic Cells (%)” value [1]?
A: Its value is 57%.

Q: And the “Population Normal (%)” value [1]?
A: The value was 90%.

Q: And the “Population Pyknosed Nuclei (%)” value [1]?
A: Its value is 20%.

Q: And the “Population Tubulin-Different-Phenotype (%)” value [1]?
A: The value was 28%.

Q: And the “Population Apoptotic (%)” value [2]?
A: The value was 0%.

Q: And the “Population Fragmented Nuclei (%)” value [2]?
A: The value was 8%.

Q: What about the “Population Healthy Nuclei (%)” value [2] of the same molecule?
A: Its value is 89%.

Q: What about the “Population Hoechst High Intensity Objects (%)” value [2] of the same molecule?
A: The value was 6%.

Q: And the “Population Membrane Permeable-Phenotype (%)” value [2]?
A: The value was 3%.

Q: What about the “Population Mitochondria Different-Phenotype (%)” value [2] of the same molecule?
A: The value was 9%.

Q: And the “Population Mitotic Cells (%)” value [2]?
A: Its value is 100%.

Q: What about the “Population Normal (%)” value [2] of the same molecule?
A: The value was 93%.

Q: And the “Population Pyknosed Nuclei (%)” value [2]?
A: The value was 1%.

Q: What about the “Population Tubulin-Different-Phenotype (%)” value [2] of the same molecule?
A: Its value is 29%.

Q: What about the “Total Cell Count” value [2] of the same molecule?
A: The value was 68.

Q: And the “Population Apoptotic (%)” value [3]?
A: Its value is 71%.

Q: And the “Population Fragmented Nuclei (%)” value [3]?
A: The value was 13%.

Q: What about the “Population Healthy Nuclei (%)” value [3] of the same molecule?
A: The value was 55%.

Q: And the “Population Hoechst High Intensity Objects (%)” value [3]?
A: Its value is 5%.

Q: What about the “Population Membrane Permeable-Phenotype (%)” value [3] of the same molecule?
A: Its value is 56%.

Q: What about the “Population Mitochondria Different-Phenotype (%)” value [3] of the same molecule?
A: The value was 100%.

Q: And the “Population Mitotic Cells (%)” value [3]?
A: Its value is 28%.

Q: What about the “Population Normal (%)” value [3] of the same molecule?
A: The value was 94%.

Q: What about the “Population Pyknosed Nuclei (%)” value [3] of the same molecule?
A: Its value is 31%.

Q: What about the “Population Tubulin-Different-Phenotype (%)” value [3] of the same molecule?
A: Its value is 100%.

Q: And the “Total Cell Count” value [3]?
A: The value was 150.

Q: And the “Population Apoptotic (%)” value [4]?
A: The value was 69%.

Q: And the “Population Fragmented Nuclei (%)” value [4]?
A: Its value is 9%.

Q: And the “Population Healthy Nuclei (%)” value [4]?
A: Its value is 69%.

Q: And the “Population Hoechst High Intensity Objects (%)” value [4]?
A: Its value is 3%.

Q: What about the “Population Membrane Permeable-Phenotype (%)” value [4] of the same molecule?
A: The value was 60%.

Q: What about the “Population Mitochondria Different-Phenotype (%)” value [4] of the same molecule?
A: Its value is 97%.

Q: What about the “Population Mitotic Cells (%)” value [4] of the same molecule?
A: The value was 30%.

Q: And the “Population Normal (%)” value [4]?
A: The value was 96%.

Q: And the “Population Pyknosed Nuclei (%)” value [4]?
A: The value was 20%.

Q: And the “Population Tubulin-Different-Phenotype (%)” value [4]?
A: The value was 97%.

Q: What about the “Total Cell Count” value [4] of the same molecule?
A: The value was 61.

Q: What about the “Population Apoptotic (%)” value [5] of the same molecule?
A: Its value is 32%.

Q: And the “Population Fragmented Nuclei (%)” value [5]?
A: Its value is 10%.

Q: What about the “Population Healthy Nuclei (%)” value [5] of the same molecule?
A: The value was 73%.

Q: What about the “Population Hoechst High Intensity Objects (%)” value [5] of the same molecule?
A: Its value is 6%.

Q: And the “Population Membrane Permeable-Phenotype (%)” value [5]?
A: The value was 3%.

Q: And the “Population Mitochondria Different-Phenotype (%)” value [5]?
A: Its value is 21%.

Q: What about the “Population Mitotic Cells (%)” value [5] of the same molecule?
A: The value was 68%.

Q: What about the “Population Normal (%)” value [5] of the same molecule?
A: The value was 93%.

Q: And the “Population Pyknosed Nuclei (%)” value [5]?
A: Its value is 15%.

Q: What about the “Population Tubulin-Different-Phenotype (%)” value [5] of the same molecule?
A: Its value is 22%.

Q: What about the “Population Apoptotic (%)” value [6] of the same molecule?
A: The value was 50%.

Q: What about the “Population Fragmented Nuclei (%)” value [6] of the same molecule?
A: Its value is 8%.

Q: What about the “Population Healthy Nuclei (%)” value [6] of the same molecule?
A: Its value is 85%.

Q: What about the “Population Hoechst High Intensity Objects (%)” value [6] of the same molecule?
A: Its value is 2%.

Q: And the “Population Membrane Permeable-Phenotype (%)” value [6]?
A: Its value is 1%.

Q: And the “Population Mitochondria Different-Phenotype (%)” value [6]?
A: The value was 15%.

Q: What about the “Population Mitotic Cells (%)” value [6] of the same molecule?
A: Its value is 50%.

Q: And the “Population Normal (%)” value [6]?
A: The value was 97%.

Q: And the “Population Pyknosed Nuclei (%)” value [6]?
A: Its value is 5%.

Q: And the “Population Tubulin-Different-Phenotype (%)” value [6]?
A: Its value is 33%.

Q: What about the “Total Cell Count” value [6] of the same molecule?
A: Its value is 71.

Q: And the “Population Apoptotic (%)” value [7]?
A: Its value is 82%.

Q: And the “Population Fragmented Nuclei (%)” value [7]?
A: Its value is 17%.

Q: And the “Population Healthy Nuclei (%)” value [7]?
A: Its value is 49%.

Q: And the “Population Hoechst High Intensity Objects (%)” value [7]?
A: The value was 7%.

Q: And the “Population Membrane Permeable-Phenotype (%)” value [7]?
A: The value was 72%.

Q: What about the “Population Mitochondria Different-Phenotype (%)” value [7] of the same molecule?
A: Its value is 98%.

Q: And the “Population Mitotic Cells (%)” value [7]?
A: The value was 17%.

Q: What about the “Population Normal (%)” value [7] of the same molecule?
A: Its value is 92%.

Q: What about the “Population Pyknosed Nuclei (%)” value [7] of the same molecule?
A: Its value is 33%.

Q: And the “Population Tubulin-Different-Phenotype (%)” value [7]?
A: Its value is 100%.

Q: And the “Total Cell Count” value [7]?
A: The value was 172.

Q: What about the “Population Apoptotic (%)” value [8] of the same molecule?
A: The value was 80%.

Q: And the “Population Fragmented Nuclei (%)” value [8]?
A: Its value is 22%.

Q: What about the “Population Healthy Nuclei (%)” value [8] of the same molecule?
A: Its value is 56%.

Q: What about the “Population Hoechst High Intensity Objects (%)” value [8] of the same molecule?
A: Its value is 1%.

Q: What about the “Population Membrane Permeable-Phenotype (%)” value [8] of the same molecule?
A: Its value is 80%.

Q: What about the “Population Mitochondria Different-Phenotype (%)” value [8] of the same molecule?
A: The value was 100%.

Q: And the “Population Mitotic Cells (%)” value [8]?
A: Its value is 20%.

Q: What about the “Population Normal (%)” value [8] of the same molecule?
A: The value was 98%.

Q: And the “Population Pyknosed Nuclei (%)” value [8]?
A: The value was 20%.

Q: And the “Total Cell Count” value [8]?
A: Its value is 72.

Q: What about the “Population Apoptotic (%)” value [9] of the same molecule?
A: Its value is 46%.

Q: What about the “Population Fragmented Nuclei (%)” value [9] of the same molecule?
A: Its value is 9%.

Q: What about the “Population Healthy Nuclei (%)” value [9] of the same molecule?
A: Its value is 73%.

Q: What about the “Population Hoechst High Intensity Objects (%)” value [9] of the same molecule?
A: Its value is 5%.

Q: What about the “Population Membrane Permeable-Phenotype (%)” value [9] of the same molecule?
A: Its value is 3%.

Q: And the “Population Mitochondria Different-Phenotype (%)” value [9]?
A: Its value is 15%.

Q: What about the “Population Mitotic Cells (%)” value [9] of the same molecule?
A: The value was 53%.

Q: What about the “Population Normal (%)” value [9] of the same molecule?
A: The value was 94%.

Q: What about the “Population Pyknosed Nuclei (%)” value [9] of the same molecule?
A: Its value is 16%.

Q: And the “Population Tubulin-Different-Phenotype (%)” value [9]?
A: Its value is 14%.

Q: What about the “Population Apoptotic (%)” value [10] of the same molecule?
A: The value was 16%.

Q: And the “Population Fragmented Nuclei (%)” value [10]?
A: Its value is 5%.

Q: And the “Population Healthy Nuclei (%)” value [10]?
A: Its value is 88%.

Q: And the “Population Hoechst High Intensity Objects (%)” value [10]?
A: Its value is 1%.

Q: What about the “Population Membrane Permeable-Phenotype (%)” value [10] of the same molecule?
A: The value was 2%.

Q: And the “Population Mitochondria Different-Phenotype (%)” value [10]?
A: Its value is 18%.

Q: And the “Population Mitotic Cells (%)” value [10]?
A: The value was 83%.

Q: What about the “Population Normal (%)” value [10] of the same molecule?
A: Its value is 98%.

Q: What about the “Population Pyknosed Nuclei (%)” value [10] of the same molecule?
A: Its value is 5%.

Q: What about the “Population Tubulin-Different-Phenotype (%)” value [10] of the same molecule?
A: The value was 46%.

Q: And the “Total Cell Count” value [10]?
A: The value was 67.

Q: And the “Population Apoptotic (%)” value [11]?
A: Its value is 82%.

Q: And the “Population Fragmented Nuclei (%)” value [11]?
A: Its value is 24%.

Q: What about the “Population Healthy Nuclei (%)” value [11] of the same molecule?
A: Its value is 41%.

Q: What about the “Population Membrane Permeable-Phenotype (%)” value [11] of the same molecule?
A: Its value is 83%.

Q: And the “Population Mitochondria Different-Phenotype (%)” value [11]?
A: Its value is 97%.

Q: And the “Population Mitotic Cells (%)” value [11]?
A: The value was 17%.

Q: And the “Population Pyknosed Nuclei (%)” value [11]?
A: Its value is 34%.

Q: And the “Total Cell Count” value [11]?
A: The value was 246.

Q: And the “Population Apoptotic (%)” value [12]?
A: Its value is 66%.

Q: And the “Population Fragmented Nuclei (%)” value [12]?
A: The value was 14%.

Q: And the “Population Healthy Nuclei (%)” value [12]?
A: Its value is 43%.

Q: What about the “Population Hoechst High Intensity Objects (%)” value [12] of the same molecule?
A: The value was 8%.

Q: What about the “Population Membrane Permeable-Phenotype (%)” value [12] of the same molecule?
A: The value was 85%.

Q: And the “Population Mitochondria Different-Phenotype (%)” value [12]?
A: Its value is 100%.

Q: What about the “Population Mitotic Cells (%)” value [12] of the same molecule?
A: Its value is 33%.

Q: What about the “Population Normal (%)” value [12] of the same molecule?
A: The value was 91%.

Q: And the “Population Pyknosed Nuclei (%)” value [12]?
A: Its value is 42%.

Q: What about the “Population Tubulin-Different-Phenotype (%)” value [12] of the same molecule?
A: The value was 100%.

Q: What about the “Total Cell Count” value [12] of the same molecule?
A: Its value is 110.
